Assay results: ChEMBL document CHEMBL4706625, “Synthesis of Guaianolide Analogues with a Tunable α-Methylene-γ-lactam Electrophile and Correlating Bioactivity with Thiol Reactivity” (J Med Chem, 2020)
Active and inactive are the calls of the source. No cut-off for these calls is given here.

Assays:
[1] = tested on: A549; assay: Inhibition of TNFalpha-induced canonical NF-kappaB signaling (unknown origin) expressed in human A549 cells at 10 uM […] by NF-kappaB-driven luciferase reporter gene assay; type: cell-based; conditions: time 500.0 min
[2] = tested on: HEK293; assay: Inhibition of TNFalpha-induced canonical NF-kappaB signaling (unknown origin) expressed in HEK293 cells at 7.5 uM pre-incubated for 30 mins followed by TNFalpha stimulation for 8 hrs by NF-kappaB-driven SEAP assay; type: cell-based; conditions: Homo sapiens, time 510.0 min
Outline: (§1)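 HEK293 cells stably carrying an NF-κB-driven SEAP reporter were grown in DMEM with 10% FBS, penicillin/streptomycin and 0.5 mg/mL G418 at 37 °C, 5% CO2. They were seeded at 5,000 cells/well 24 h ahead. Compounds (1–7.5 μM, 0.5% DMSO final) were added for 30 min, then TNF-α at 22.5 ng/mL final for 8 h. Secreted SEAP in the medium was quantified chemiluminescently, relative to the induced control set as 100%.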

[3] = Thiol-reactivity using 13C-labeled La antigen containing reactive cysteine C245 at 400 uM at 37 degreeC for 90 mins in absence of DTT by 2D 1H-13C HMQC ALARM NMR spectroscopy; type: ADME; conditions: 1.5 h
Outline: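 ALARM NMR: compound (400 μM final) was incubated with 13C-methyl-labeled La antigen (50 μM final) at 37 °C for 90 min, without and with 20 mM DTT. Reactivity was scored from 13C-methyl chemical shift changes and attenuation of diagnostic peaks in 1H-13C HMQC spectra without DTT.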

[4] = Thiol-reactivity using La antigen containing reactive cysteine C245 at 0.5 mM incubated for 1 hr by MS analysis based ALARM MSPS analysis; conditions: 500 µM
[5] = tested on: A549; assay: Inhibition of TNFalpha-induced canonical NF-kappaB signaling (unknown origin) expressed in human A549 cells at 20 uM […] by NF-kappaB-driven luciferase reporter gene assay; type: cell-based; conditions: time 500.0 min
[6] = tested on: HEK293; assay: Inhibition of TNFalpha-induced canonical NF-kappaB signaling (unknown origin) expressed in HEK293 cells assessed as residual NF-kappaB activity at 7.5 uM pre-incubated for 30 mins followed by TNFalpha stimulation for 8 hrs by NF-kappaB-driven SEAP assay; type: cell-based; conditions: Homo sapiens, time 510.0 min; outline: as §1
[7] = tested on: A549; assay: Inhibition of TNFalpha-induced canonical NF-kappaB signaling (unknown origin) expressed in human A549 cells assessed as residual NF-kappaB activity at 10 uM […] by NF-kappaB-driven luciferase reporter gene assay; type: cell-based; conditions: time 500.0 min
[8] = Toxicity in African green monkey Vero cells assessed as reduction in cell viability incubated for 48 hrs by Alamar blue assay; type: cell-based, Chlorocebus sabaeus
[9] = tested on: HEK293; assay: Inhibition of TNFalpha-induced canonical NF-kappaB signaling (unknown origin) expressed in HEK293 cells assessed as residual NF-kappaB activity at 7.5 uM pre-incubated for 30 mins followed by TNFalpha stimulation for 8 hrs by NF-kappaB-driven SEAP assay; conditions: Homo sapiens, time 510.0 min
[10] = tested on: A549; assay: Inhibition of TNFalpha-induced canonical NF-kappaB signaling (unknown origin) expressed in human A549 cells assessed as residual NF-kappaB activity at 20 uM […] followed by TNFalpha stimulation for 8 hrs by NF-kappaB-driven luciferase reporter gene assay; type: cell-based; conditions: time 500.0 min

With `C=C1C(=O)N(S(=O)(=O)c2ccc(C)cc2)[C@@H]2C3=C(c4ccccc4)C(=O)CC3=C(C)CC[C@@H]12` (relative stereo) the inhibition [1] was 100% and the inhibition [2] was 100%.

For `OC(Cn1cncn1)(Cn1cncn1)c1ccc(F)cc1F` [FLUCONAZOLE], the Activity [3] was “Not Active” and the Activity [4] was “Not Active”.

With `C=C1C(=O)O[C@H]2C3=C(c4ccccc4)C(=O)CC3=C(C)CC[C@H]12` the Activity [3] was “Active” and the Activity [4] was “Active”.

With `C=C1C(=O)N[C@@H]2C3=C(c4ccccc4)C(=O)CC3=C(C)CC[C@@H]12` the inhibition [5] was “inactive”.

With `C=C1C(=O)N(C)[C@@H]2C3=C(c4ccccc4)C(=O)CC3=C(C)CC[C@@H]12` (relative stereo) the inhibition [5] was “inactive”.

Work on `C=C1C(=O)O[C@@H]2[C@H]3O[C@]3(C)CC/C=C(\C)CC[C@@H]12` yielded an Activity [6] of 20% and an Activity [7] of 53%.

For `C=C1C(=O)N[C@@H]2C3=CC(=O)CC3=C(C)CC[C@@H]12`, the inhibition [5] was “inactive”, the IC50 at 48 h [8] was over 200 µM and the inhibition [9] was “inactive”.

In the case of `C=C1C(=O)N(c2ccc(OC)cc2)[C@@H]2C3=C(c4ccccc4)C(=O)CC3=C(C)CC[C@@H]12` (relative stereo), the inhibition [5] is reported as “inactive” and the inhibition [9] is reported as “inactive”.

With `C=C1C(=O)N(c2ccccc2)[C@@H]2C3=C(c4ccccc4)C(=O)CC3=C(C)CC[C@@H]12` (relative stereo) the inhibition [5] was “inactive” and the inhibition [9] was “inactive”.

In the case of `C=C1C(=O)N(c2ccc(C(F)(F)F)cc2)[C@@H]2C3=C(c4ccccc4)C(=O)CC3=C(C)CC[C@@H]12` (relative stereo), the Activity [6] is reported as 44%, the Activity [10] is reported as 21% and the Activity [7] is reported as 62%. For the same molecule, the Activity [3] was “Not Active” and the Activity [4] was “Not Active”.

For `CCN(CC)c1ccc2c(C)c(-c3ccc(N4C(=O)C=CC4=O)cc3)c(=O)oc2c1`, the Activity [3] was “Active” and the Activity [4] was “Active”.

Molecule `C=C1C(=O)N(C(C)=O)[C@@H]2C3=CC(=O)CC3=C(C)CC[C@@H]12` (relative stereo) has an Activity [6] of 19%, an Activity [10] of 28% and an Activity [7] of 59%.
